For one experiment, the target named is T1, Extracellular calcium-sensing receptor (Rattus norvegicus, UniProt P48442).
T1 sequence (P48442 whole entry): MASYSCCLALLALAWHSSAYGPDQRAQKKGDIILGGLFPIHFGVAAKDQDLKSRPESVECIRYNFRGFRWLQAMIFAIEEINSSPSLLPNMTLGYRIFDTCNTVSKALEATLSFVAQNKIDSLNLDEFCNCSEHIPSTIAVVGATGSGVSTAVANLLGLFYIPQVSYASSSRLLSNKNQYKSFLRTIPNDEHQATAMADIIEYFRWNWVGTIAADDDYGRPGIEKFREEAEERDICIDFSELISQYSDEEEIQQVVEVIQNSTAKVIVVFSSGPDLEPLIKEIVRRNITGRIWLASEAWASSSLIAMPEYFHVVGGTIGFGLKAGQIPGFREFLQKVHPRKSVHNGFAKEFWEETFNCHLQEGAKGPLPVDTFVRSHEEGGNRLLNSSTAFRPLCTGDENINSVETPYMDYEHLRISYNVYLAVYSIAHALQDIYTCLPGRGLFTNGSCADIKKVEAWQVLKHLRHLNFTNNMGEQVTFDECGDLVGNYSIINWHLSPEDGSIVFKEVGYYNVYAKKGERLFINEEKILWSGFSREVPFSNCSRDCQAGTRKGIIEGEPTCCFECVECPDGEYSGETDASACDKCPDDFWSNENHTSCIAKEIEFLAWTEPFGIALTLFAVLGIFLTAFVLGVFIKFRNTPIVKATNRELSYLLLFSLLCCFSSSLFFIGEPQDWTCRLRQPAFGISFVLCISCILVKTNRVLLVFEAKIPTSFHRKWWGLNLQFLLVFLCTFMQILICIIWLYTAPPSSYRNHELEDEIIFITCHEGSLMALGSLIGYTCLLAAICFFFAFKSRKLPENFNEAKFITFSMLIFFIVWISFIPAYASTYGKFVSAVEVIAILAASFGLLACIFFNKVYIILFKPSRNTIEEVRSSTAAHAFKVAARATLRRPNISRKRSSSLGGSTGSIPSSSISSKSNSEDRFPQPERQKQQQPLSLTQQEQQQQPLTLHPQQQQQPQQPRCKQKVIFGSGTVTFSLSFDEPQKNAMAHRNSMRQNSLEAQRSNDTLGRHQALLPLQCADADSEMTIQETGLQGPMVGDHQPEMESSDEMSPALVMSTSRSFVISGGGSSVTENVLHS
Briefly: Inhibition of extracellular calcium-induced inositol triphosphate generation in rat MTC cells expressing calcium-sensing receptor. The class given is functional, cell-based.
Broadly, the IC50 is the midpoint of a concentration-inhibition curve. Regarding `CC(C)(Cc1ccc2ccccc2c1)NC[C@@H](O)COc1cccc(Cl)c1C#N`, the IC50 was determined as 530 nM.
Regarding `CC(C)(Cc1ccc2ccccc2c1)NC[C@@H](O)[C@H]1CCCN1Cc1cccc(F)c1O`, the IC50 was found to be 2560 nM.
On to `CC(C)(Cc1ccc2ccccc2c1)NC[C@@H](O)[C@H]1CCCN1Cc1cccc(C#N)c1`, for which the concentration for half-maximal inhibition (IC50) is 2200 nM.

In another experiment the target is T2, Extracellular calcium-sensing receptor (Homo sapiens, UniProt P41180).
T2 sequence (P41180 whole entry): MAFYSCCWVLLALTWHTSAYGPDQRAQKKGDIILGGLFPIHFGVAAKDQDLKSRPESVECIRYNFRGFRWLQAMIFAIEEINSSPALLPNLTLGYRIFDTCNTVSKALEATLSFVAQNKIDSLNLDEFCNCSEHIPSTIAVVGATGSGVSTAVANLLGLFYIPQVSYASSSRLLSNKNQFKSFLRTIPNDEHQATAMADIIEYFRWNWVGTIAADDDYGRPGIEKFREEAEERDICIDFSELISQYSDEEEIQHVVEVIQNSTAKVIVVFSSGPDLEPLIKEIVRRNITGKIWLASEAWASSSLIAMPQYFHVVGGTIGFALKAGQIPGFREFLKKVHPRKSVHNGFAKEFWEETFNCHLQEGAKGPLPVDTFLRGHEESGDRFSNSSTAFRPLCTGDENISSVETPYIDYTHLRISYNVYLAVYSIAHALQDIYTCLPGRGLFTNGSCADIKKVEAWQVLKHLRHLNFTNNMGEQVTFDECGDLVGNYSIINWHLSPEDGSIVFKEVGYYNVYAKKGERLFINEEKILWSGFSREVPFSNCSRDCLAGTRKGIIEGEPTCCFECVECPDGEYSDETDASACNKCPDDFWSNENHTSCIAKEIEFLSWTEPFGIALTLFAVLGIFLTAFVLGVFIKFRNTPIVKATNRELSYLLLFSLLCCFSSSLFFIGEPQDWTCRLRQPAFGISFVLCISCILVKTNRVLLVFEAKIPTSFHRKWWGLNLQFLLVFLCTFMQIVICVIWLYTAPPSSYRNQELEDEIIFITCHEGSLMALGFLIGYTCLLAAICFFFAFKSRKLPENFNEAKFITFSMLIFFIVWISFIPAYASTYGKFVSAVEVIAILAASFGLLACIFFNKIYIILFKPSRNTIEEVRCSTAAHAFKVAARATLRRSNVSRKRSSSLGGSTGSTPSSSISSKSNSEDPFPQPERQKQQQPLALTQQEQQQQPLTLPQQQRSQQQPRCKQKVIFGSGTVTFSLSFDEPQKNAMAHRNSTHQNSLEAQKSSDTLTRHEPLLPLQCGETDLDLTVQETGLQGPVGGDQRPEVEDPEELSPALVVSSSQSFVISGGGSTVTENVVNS
Description: Inhibition of intracellular calcium release in human TT cells containing calcium-sensing receptor by FLIPR. It counts as functional, cell-based. The method in brief: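 Fluorescence-based intracellular Ca2+ mobilization, read on FLIPR, in human TT cells carrying endogenous calcium-sensing receptor. IC50 values are means of two experiments.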
A general note: Calcium assays in cells follow changes in intracellular calcium, usually with a dye or a luminescent sensor.
Consider `CC(C)(Cc1ccc2ccccc2c1)NC[C@@H](O)[C@H]1CCCN1Cc1ccccc1[N+](=O)[O-]`, for which the IC50 came to 160 nM.
For the compound `CC(C)(Cc1ccc(F)cc1)NC[C@@H](O)CSc1cccc(Cl)c1Cl`, the IC50 was determined as 6180 nM.
Regarding `COc1ccc(CC(C)(C)NC[C@@H](O)[C@H]2CCCN2Cc2cccc(C#N)c2)cc1`, the half-inhibitory concentration (IC50) came out at 2670 nM.
`N#Cc1c(Cl)cccc1OC[C@H](O)CNCCc1ccc2ccccc2c1`: the 50% inhibitory concentration (IC50) turned out to be 3860 nM.
Turning to `CC(C)(Cc1ccc2ccccc2c1)NC[C@H](O)[C@H]1CCCN1Cc1ccccc1C#N`, the IC50 was 1270 nM.
On to `CC(C)(Cc1ccc2ccccc2c1)NC[C@@H](O)[C@H]1CCCN1Cc1cccc([N+](=O)[O-])c1O`, for which the IC50 was 140 nM.
Turning to `CC(C)(Cc1ccc2ccccc2c1)NC[C@@H](O)[C@H]1CCCN1Cc1cccc(O)c1`, the IC50 turned out to be 1160 nM.
Turning to `COc1cccc(CN2CCC[C@@H]2[C@H](O)CNC(C)(C)Cc2ccc3ccccc3c2)c1O`, the IC50 was 1560 nM.
Take `CC(C)(Cc1cc2ccccc2[nH]1)NC[C@@H](O)[C@H]1CCCN1Cc1cccc(C#N)c1`: the IC50 stood at 440 nM.
On to `CC(C)(Cc1cc2ccccc2[nH]1)NC[C@H](O)COc1ccccc1C#N`, for which the IC50 was determined as 100 nM.
For the compound `CC(C)(Cc1ccc2ccccc2c1)NC[C@@H](O)[C@H]1CCCN1Cc1cccc(F)c1`, the IC50 amounted to 750 nM.
Consider `CC(C)(Cc1ccc2ccccc2c1)NC[C@@H](O)[C@H]1CCCN1Cc1ccc(C#N)cc1`, for which the IC50 turned out to be 250 nM.
The same measure, in the same setting: for `CC(C)(Cc1ccc2ccccc2c1)NC[C@H](O)COc1cccc(Cl)c1C#N` the value was 50 nM; for `CC(C)(Cc1ccc2ccccc2c1)NC[C@@H](O)[C@H]1CCCN1Cc1ccccc1O`, 970 nM; for `CC(C)(Cc1ccc2ccccc2c1)NC[C@@H](O)[C@H]1CCCN1Cc1cccc([N+](=O)[O-])c1`, 140 nM.
As for `CC(C)(Cc1ccc2ccccc2c1)NC[C@@H](O)[C@H]1CCCN1Cc1cccc(Cl)c1C#N`, the IC50 is 240 nM.
Consider `CC(C)(Cc1cc2ccccc2s1)NC[C@@H](O)[C@H]1CCCN1Cc1cccc(C#N)c1`, for which the IC50 worked out at 270 nM.
Consider `N#Cc1c(Cl)cccc1OC[C@H](O)CNc1ccc2ccccc2c1`, for which the IC50 stood at 4600 nM.
In the case of `CC(C)(Cc1ccc2ccccc2c1)NC[C@@H](O)COc1ccccc1C#N`, the IC50 was 30 nM.
As to `CC(C)(Cc1ccc2ccccc2c1)NC[C@@H](O)COc1cccc(Cl)c1C#N`, the half-inhibitory concentration (IC50) amounted to 50 nM.
On to `CC(C)(Cc1csc2ccccc12)NC[C@@H](O)[C@H]1CCCN1Cc1cccc(C#N)c1`, for which the IC50 amounted to 1000 nM.
On the same count and under the same terms, for `CC(C)(Cc1nc2ccccc2s1)NC[C@@H](O)[C@H]1CCCN1Cc1cccc(C#N)c1` the value was 1350 nM; for `CC(C)(Cc1ccc2ccccc2c1)NC[C@@H](O)[C@H]1CCCN1Cc1cccc(Br)c1`, 1570 nM.
Consider `CC(C)(Cc1ccc2ccccc2c1)NCCCOc1cccc(Cl)c1C#N`, for which the IC50 stood at 880 nM.
The same measure, in the same setting: next, `CC(C)(Cc1ccc2ccccc2c1)NC[C@@H](O)[C@H]1CCCN1Cc1ccccc1C#N`: 340 nM; `CC(C)(Cc1ccc2ccccc2c1)NC[C@@H](O)[C@H]1CCCN1Cc1cccc(F)c1O`: 140 nM; `CC(C)(Cc1ccc2ccccc2c1)NC[C@@H](O)[C@H]1CCCN1Cc1ccc([N+](=O)[O-])cc1`: 790 nM.
With `COc1ccc(CC(C)(C)NC[C@H](O)COc2cccc(OC)c2)cc1`, the IC50 was 1390 nM.
Take `CC(C)(Cc1nc2ccccc2[nH]1)NC[C@@H](O)[C@H]1CCCN1Cc1cccc(C#N)c1`: the IC50 was determined as 2840 nM.
The same measure, in the same setting: for `CC(C)(Cc1ccc2ccccc2c1)NC[C@@H](O)[C@H]1CCCN1Cc1cccc(C#N)c1` the value was 190 nM; for `CC(C)(Cc1ccccc1)NC[C@H](O)COc1ccccc1S(C)(=O)=O`, 9430 nM; for `COc1cccc(CN2CCC[C@@H]2[C@H](O)CNC(C)(C)Cc2ccc3ccccc3c2)c1`, 1190 nM.
On the same count and under the same terms, next, `CC(C)(Cc1ccc2ccccc2c1)NC[C@@H](O)[C@H]1CCCN1Cc1cccc(F)c1F`: 360 nM; `CC(C)(Cc1ccc2ccccc2c1)NC[C@@H](O)[C@H]1CCCN1C(=O)c1cccc(C#N)c1`: 8430 nM.
With `CC(C)(Cc1cc2ccccc2s1)NC[C@H](O)COc1ccccc1C#N`, the IC50 stood at 60 nM.
Consider `CN(C[C@@H](O)COc1cccc(Cl)c1C#N)C(C)(C)Cc1ccc2ccccc2c1`, for which the IC50 was determined as 270 nM.
As to `COc1ccc(CC(C)(C)NCC(O)COc2ccc(S(C)(=O)=O)c(C)c2)cc1` (centres undefined), the IC50 is 11400 nM.
For `CC(C)(Cc1ccc(F)cc1)NC[C@@H](O)COc1cccc(Cl)c1C#N`, the concentration for half-maximal inhibition (IC50) came out at 600 nM.
Regarding `CC(C)(Cc1ccc2ccccc2c1)NC[C@@H](O)[C@H]1CCCN1Cc1cccc(C(=O)O)c1`, the 50% inhibitory concentration (IC50) is 6840 nM.
With `CC(C)(Cc1ccc2ccccc2c1)NC[C@@H](O)[C@H]1CCCN1Cc1cccc(-c2ccccc2)c1`, the IC50 amounted to 2470 nM.
For `CC(C)(Cc1ccc(F)cc1)NC[C@@H](O)COc1ccc(OC(F)(F)F)cc1`, the IC50 is 3300 nM.

(Values after ChEMBL document CHEMBL1141245, “Discovery of novel 1-arylmethyl pyrrolidin-2-yl ethanol amines as calcium-sensing receptor antagonists” (Bioorg Med Chem Lett, 2005).)
